Where a SMILES comes first, the peptide text is derived from it. [ ]: non-standard residue; d: D form. Nva(5-OH) = N[C@@H](CCCO)C(=O)O; Aib = CC(C)(N)C(=O)O; Sar = CNCC(=O)O
Key:
[1] = target: Angiotensin II receptor (Rattus norvegicus) (UniProt P29089+P25095+P35351); experiment: Agonist activity at Angiotensin II receptor; type: functional
Method in brief: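 Uteri from female virgin Sprague–Dawley rats (150–200 g) given 25 μg diethylstilbestrol im 24 h before sacrifice. Horns were cleaned and bathed in DeJalons solution. Contractions were recorded with noncumulative dosing, with washout at peak response and 10 min rest between challenges. Activity is relative to human ANGII as standard, as the mean of at least three tissues.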

[2] = target: T1, Angiotensin II receptor (AT-1) type-1 (Rattus norvegicus, UniProt P29089+P25095); experiment: Antagonist activity against Angiotensin II receptor type 1 as pA2; type: functional
T1 sequence (P29089 whole entry): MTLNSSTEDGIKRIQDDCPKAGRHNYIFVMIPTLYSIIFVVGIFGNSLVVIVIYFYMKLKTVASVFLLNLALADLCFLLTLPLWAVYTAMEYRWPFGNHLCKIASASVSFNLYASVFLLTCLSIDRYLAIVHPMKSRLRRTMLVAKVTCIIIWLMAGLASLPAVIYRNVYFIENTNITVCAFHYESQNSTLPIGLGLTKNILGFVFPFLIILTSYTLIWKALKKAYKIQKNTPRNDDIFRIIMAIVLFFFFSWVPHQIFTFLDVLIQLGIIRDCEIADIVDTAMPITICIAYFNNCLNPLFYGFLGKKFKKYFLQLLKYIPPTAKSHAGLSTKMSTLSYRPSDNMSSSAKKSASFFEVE
T1 sequence (P25095 whole entry): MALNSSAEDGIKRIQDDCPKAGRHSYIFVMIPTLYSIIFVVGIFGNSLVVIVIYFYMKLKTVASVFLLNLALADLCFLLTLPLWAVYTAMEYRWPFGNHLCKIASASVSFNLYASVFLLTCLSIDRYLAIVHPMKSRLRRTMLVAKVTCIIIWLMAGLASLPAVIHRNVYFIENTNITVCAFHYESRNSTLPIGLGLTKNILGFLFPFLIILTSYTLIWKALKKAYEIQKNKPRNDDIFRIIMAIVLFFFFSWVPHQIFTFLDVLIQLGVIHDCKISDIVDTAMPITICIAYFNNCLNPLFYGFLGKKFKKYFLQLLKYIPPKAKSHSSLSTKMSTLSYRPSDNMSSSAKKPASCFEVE
Method in brief: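 Isolated uterus from diethylstilbestrol-primed (25 μg im, 24 h) female virgin Sprague–Dawley rats, in DeJalons solution. An ANGII noncumulative dose-response curve was first set up in each tissue. Antagonist was added 2 min before ANGII, with EC50 reproducibility checked before and after. pA2 is the −log antagonist concentration that cuts the ED50 ANGII response to that of an ED50/2 dose, as the mean of ≥3 tissues.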

Chain of Angiotensin II receptor (Rattus norvegicus) (P35351 whole entry, looked up, one chain of several): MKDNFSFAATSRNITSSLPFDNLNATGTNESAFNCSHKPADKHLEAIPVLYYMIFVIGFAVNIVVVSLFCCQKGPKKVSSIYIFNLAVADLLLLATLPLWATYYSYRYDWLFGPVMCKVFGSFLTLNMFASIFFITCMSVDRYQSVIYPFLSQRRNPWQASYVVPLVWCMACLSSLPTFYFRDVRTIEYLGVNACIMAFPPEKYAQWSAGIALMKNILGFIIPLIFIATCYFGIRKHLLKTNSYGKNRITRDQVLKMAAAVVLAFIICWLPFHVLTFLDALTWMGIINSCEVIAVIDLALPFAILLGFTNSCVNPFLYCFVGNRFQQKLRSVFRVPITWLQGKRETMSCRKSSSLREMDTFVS

| Compound | Agonist activity [1] [%] | pA2 [2] |
| --- | --- | --- |
| CC[C@H](C)[C@H](NC(=O)[C@H](Cc1ccc(O)cc1)NC(=O)[C@@H](NC(=O)[C@H](CCCN=C(N)N)NC(=O)[C@@H](N)CC(=O)O)C(C)C)C(=O)N[C@@H](Cc1c[nH]cn1)C(=O)N1CCC[C@H]1C(=O)N[C@@H](CCOC)C(=O)O | < 0.1 | 7.5 |
| CC[C@H](C)[C@H](NC(=O)[C@@H]1CCCN1C(=O)[C@H](Cc1c[nH]cn1)NC(=O)[C@@H](NC(=O)[C@H](CCCO)NC(=O)[C@@H](NC(=O)[C@H](CCCN=C(N)N)NC(=O)C(C)(C)N)C(C)C)[C@@H](C)CC)C(=O)O (H-[Aib]RV[Nva(5-OH)]IHPI-OH) |  | 6.2 |
| CC[C@H](C)[C@H](NC(=O)[C@@H]1CCCN1C(=O)[C@H](Cc1c[nH]cn1)NC(=O)[C@@H](NC(=O)[C@H](CCCO)NC(=O)[C@@H](NC(=O)[C@H](CCCN=C(N)N)NC(=O)CNC)C(C)C)[C@@H](C)CC)C(=O)O (H-[Sar]RV[Nva(5-OH)]IHPI-OH) |  | < 5 |
| CC[C@H](C)[C@H](NC(=O)C(Cc1ccc(C(=O)O)cc1)NC(=O)[C@@H](NC(=O)[C@H](CCCN=C(N)N)NC(=O)CNC)C(C)C)C(=O)N[C@@H](Cc1c[nH]cn1)C(=O)N1CCC[C@H]1C(=O)N[C@@H](Cc1ccccc1)C(=O)O (mixture of isomers) |  | < 5 |
| CC[C@H](C)[C@H](NC(=O)C(Cc1ccc(C(F)(F)F)cc1)NC(=O)[C@@H](NC(=O)[C@H](CCCN=C(N)N)NC(=O)CNC)C(C)C)C(=O)N[C@@H](Cc1c[nH]cn1)C(=O)N1CCC[C@H]1C(=O)N[C@@H](Cc1ccccc1)C(=O)O (mixture of isomers) |  | < 5 |

Further lines, results first:

| Agonist activity [1] [%] | pA2 [2] | Compound |
| --- | --- | --- |
| < 0.1 | < 6 | CC[C@H](C)[C@H](NC(=O)[C@H](Cc1ccc(O)cc1)NC(=O)[C@@H](NC(=O)[C@@H](N)CCCN=C(N)N)C(C)C)C(=O)N[C@@H](Cc1c[nH]cn1)C(=O)N1CCC[C@H]1C(=O)N[C@@H](CCOC)C(=O)O |
|  | < 6 | CC[C@H](C)[C@H](NC(=O)[C@H](CCCO)NC(=O)[C@@H](NC(=O)[C@H](CCCN=C(N)N)NC(=O)C(C)(C)N)C(C)C)C(=O)N[C@@H](Cc1c[nH]cn1)C(=O)N1CCC[C@H]1C(=O)N[C@@H](Cc1ccccc1)C(=O)O (H-[Aib]RV[Nva(5-OH)]IHPF-OH) |
|  | < 6 | CC[C@H](C)[C@H](NC(=O)[C@H](CCCO)NC(=O)[C@@H](NC(=O)[C@H](CCCN=C(N)N)NC(=O)CNC)C(C)C)C(=O)N[C@@H](Cc1c[nH]cn1)C(=O)N1CCC[C@H]1C(=O)N[C@@H](Cc1ccccc1)C(=O)O (H-[Sar]RV[Nva(5-OH)]IHPF-OH) |
| < 0.1 | 7.6 | CC[C@H](C)[C@H](NC(=O)[C@H](Cc1ccc(O)cc1)NC(=O)[C@@H](NC(=O)[C@H](CCCN=C(N)N)NC(=O)CNC)C(C)C)C(=O)N[C@@H](Cc1c[nH]cn1)C(=O)N1CCC[C@H]1C(=O)N[C@@H](CCOC)C(=O)O (stereo in doubt; form 1) |
